# Laboratory results published in ChEMBL document CHEMBL2401714, “New linezolid-like 1,2,4-oxadiazoles active against Gram-positive multiresistant pathogens” (Eur J Med Chem, 2013).
# What was measured:
# Staphylococcus aureus [1] = test: Antibacterial activity against methicillin-resistant Staphylococcus aureus ATCC 700699 assessed as growth inhibition after 18 to 24 hrs by broth microdilution method; format: functional
# In short: (§1)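 CLSI broth microdilution: serial 2-fold dilutions of each compound in Mueller-Hinton broth, with DMSO as solvent. An equal volume of inoculum (1 × 10⁶ CFU/mL) is added to each well holding the dilutions. MIC is the lowest concentration causing no visible turbidity. Values are expressed in […]. Clinical MRSA collection isolates 433 and F511, and reference strain Mu50.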
# Staphylococcus aureus [2] = test: Antibacterial activity against methicillin-susceptible Staphylococcus aureus M923 assessed as growth inhibition after 18 to 24 hrs by broth microdilution method; format: functional
# In short: (§2)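 CLSI broth microdilution against S. aureus isolates. Two-fold serial dilutions were made in Mueller-Hinton broth, with DMSO as the compound solvent. An equal volume of inoculum (1 × 10⁶ CFU/mL) was added to each well. MIC was taken as the lowest concentration giving no visible turbidity of the medium.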
# Staphylococcus aureus [3] = test: Antibacterial activity against methicillin-resistant Staphylococcus aureus 433 assessed as growth inhibition after 18 to 24 hrs by broth microdilution method; format: functional; in short: as §1
# Staphylococcus aureus [4] = test: Antibacterial activity against methicillin-susceptible Staphylococcus aureus ATCC 29213 assessed as growth inhibition after 18 to 24 hrs by broth microdilution method; format: functional; in short: as §2
# Staphylococcus aureus [5] = test: Antibacterial activity against methicillin-resistant Staphylococcus aureus F511 assessed as growth inhibition after 18 to 24 hrs by broth microdilution method; format: functional; in short: as §1
# HaCaT [6] = test: Cytotoxicity against human HaCaT cells assessed as induction of cell death at => 25 ug/ml by MTT assay relative to control; format: cell-based
# In short: (§3)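 Cells were exposed to increasing compound concentrations, with a DMSO solvent control. HepG2 and HaCaT were grown in DMEM, and PK15 in DMEM/M199 (1:1), all with 10% heat-inactivated fetal serum. MTT (5 mg/mL stock, 1.2 mM final) was added for 1 h 30 min at 37 °C. The reaction was stopped with 90% ethanol, cells were spun at 800 × g for 10 min, and A570 was read. Values are means ± S.E. of 3 experiments run in triplicate.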
# [7] = Cytotoxicity against porcine PK-15 cells assessed as reduction of cell viability at 100 ug/ml by MTT assay relative to control; format: cell-based, Sus scrofa; details: pig; in short: as §3
# HepG2 [8] = test: Cytotoxicity against human HepG2 cells assessed as reduction of cell viability at 5 to 400 ug/ml by MTT assay; format: cell-based; in short: as §3
# [9] = Cytotoxicity against porcine PK-15 cells assessed as reduction of cell viability by MTT assay; format: cell-based, Sus scrofa; details: pig; in short: as §3
# HaCaT [10] = test: Cytotoxicity against human HaCaT cells assessed as reduction of cell viability at 5 ug/ml by MTT assay; format: cell-based; in short: as §3
# [11] = Cytotoxicity against porcine PK-15 cells assessed as reduction of cell viability at 200 to 400 ug/ml by MTT assay relative to control; format: cell-based, Sus scrofa; details: pig; in short: as §3
# [12] = Cytotoxicity against porcine PK-15 cells assessed as reduction of cell viability at 25 to 200 ug/ml by MTT assay; format: cell-based, Sus scrofa; details: pig; in short: as §3
# HaCaT [13] = test: Cytotoxicity against human HaCaT cells assessed as cell death at 200 to 400 ug/ml by MTT assay relative to control; format: cell-based; in short: as §3
# HepG2 [14] = test: Cytotoxicity against human HepG2 cells assessed as reduction of cell viability at 50 ug/ml by MTT assay; format: cell-based; in short: as §3
# HepG2 [15] = test: Cytotoxicity against human HepG2 cells assessed as reduction of cell viability at 400 ug/ml by MTT assay relative to control; format: cell-based; in short: as §3
# [16] = Cytotoxicity against porcine PK-15 cells assessed as reduction of cell viability at 5 ug/ml by MTT assay relative to control; format: cell-based, Sus scrofa; details: pig; in short: as §3
# [17] = Cytotoxicity against porcine PK-15 cells assessed as reduction of cell viability at 5 to 400 ug/ml by MTT assay; format: cell-based, Sus scrofa; details: pig; in short: as §3
Structure (SMILES),MIC (Staphylococcus aureus [1]) [µg/mL],MIC (Staphylococcus aureus [2]) [µg/mL],MIC (Staphylococcus aureus [3]) [µg/mL],MIC (Staphylococcus aureus [4]) [µg/mL],MIC (Staphylococcus aureus [5]) [µg/mL],further results
Cc1noc(-c2ccc(N3CC(CI)OC3=O)cc2)n1 (racemic),50,> 50,25,> 50,50,–
Cc1noc(-c2ccc(N3CC(CI)OC3=O)cc2F)n1 (racemic),50,> 50,50,> 50,> 50,–
Cc1noc(-c2ccc(N3CC(CN=[N+]=[N-])OC3=O)cc2)n1 (racemic),> 50,> 50,> 50,> 50,> 50,–
Cc1noc(-c2ccc(N3CC(CN=[N+]=[N-])OC3=O)cc2F)n1 (racemic),> 50,> 50,> 50,> 50,> 50,–
CC(=O)NCC1CN(c2ccc(-c3nc(C)no3)cc2)C(=O)O1 (racemic),6.25,6.25,1.6,12.5,12.5,–
CC(=O)NCC1CN(c2ccc(-c3nc(C)no3)c(F)c2)C(=O)O1 (racemic),6.25,6.25,1.6,12.5,12.5,–
CC(=S)NCC1CN(c2ccc(-c3nc(C)no3)cc2)C(=O)O1 (racemic),≤ 0.4,1.6,1.6,3.13,1.6,Activity (HaCaT [6]): > 60%; Activity [7]: 70%; Activity (HepG2 [8]): Toxic; Activity [9]: Dose-dependent effect; Activity (HaCaT [10]): Toxic; Activity [11]: > 90%
CC(=S)NCC1CN(c2ccc(-c3nc(C)no3)c(F)c2)C(=O)O1 (racemic),≤ 0.4,1.6,0.8,1.6,1.6,Activity [12]: Toxic; Activity (HaCaT [13]): > 50%; Activity (HepG2 [14]): Toxic; Activity (HepG2 [15]): 40%; Activity [16]: < 10%
Cc1noc(-c2ccc(N3CC(Cn4cccn4)OC3=O)cc2)n1 (racemic),> 50,> 50,> 50,> 50,> 50,–
Cc1noc(-c2ccc(N3CC(Cn4cccn4)OC3=O)cc2F)n1 (racemic),> 50,> 50,> 50,> 50,> 50,–
Cc1noc(-c2ccc(N3CC(Cn4ccnc4)OC3=O)cc2)n1 (racemic),> 50,> 50,> 50,> 50,> 50,–
Cc1noc(-c2ccc(N3CC(Cn4ccnc4)OC3=O)cc2F)n1 (racemic),> 50,> 50,> 50,> 50,> 50,–
Cc1noc(-c2ccc(N3CC(Cn4cncn4)OC3=O)cc2)n1 (racemic),> 50,> 50,> 50,> 50,> 50,–
Cc1noc(-c2ccc(N3CC(Cn4cncn4)OC3=O)cc2F)n1 (racemic),> 50,> 50,> 50,> 50,> 50,–
CC(=O)NC[C@H]1CN(c2ccc(N3CCOCC3)c(F)c2)C(=O)O1 [LINEZOLID],0.8,3.13,1.6,≤ 0.4,3.13,Activity (HaCaT [13]): Toxic; Activity (HepG2 [8]): Non-toxic; Activity [17]: Non-toxic
